The subject of data set [1] is Mus musculus. Put plainly: CNS toxicity in Swiss Webster mouse assessed as effect on motor performance at 100 mg/kg, ip after 40 mins by open field test. Also on record: dose 100 mg/kg, route intraperitoneal. Conditions: in vivo. It is filed as organism-based. The method, boiled down: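 Open-field test 40 min after ip dosing: mice placed singly in 40 × 60 × 50 cm box with 12 floor squares; squares crossed with all four paws counted over 3 min; n = 6; one-way ANOVA with Tukey.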

For data set [2], the system named is Mus musculus. Put plainly: Antiinflammatory activity in Swiss Webster mouse assessed as reduction in paw edema at 100 mg/kg, ip dosed 40 mins before CFA injection and measured 2 to 6 hrs post CFA stimulus. It is filed as functional, organism-based. Also on record: dose 100 mg/kg. The gist of the method: (§1)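 Male Swiss Webster mice, ip pretreatment in 5% DMSO/saline 40 min before intraplantar CFA (20 μL, 1 mg/mL heat-killed M. tuberculosis). Paw volume measured by plethysmometer before and 2, 4, 6 h after CFA; edema expressed as percent increase in paw volume; n = 6 mice/group; two-way ANOVA with Bonferroni.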

The subject of data set [3] is Mus musculus. The data set is described as follows: CNS toxicity in Swiss Webster mouse assessed as effect on motor performance at 100 mg/kg, ip after 40 mins by rotarod test. Also on record: dose 100 mg/kg, route intraperitoneal. Conditions: in vivo. Type of data set: organism-based. The method, boiled down:
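Rota-rod test: 3 cm bar at 8 rpm; mice pre-selected 24 h earlier by remaining on bar for two consecutive 120 s periods; placed on rod 40 min after ip dosing; time on bar recorded up to 120 s; n = 6; one-way ANOVA with Tukey.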

The test system of data set [4] is Mus musculus. The data set is described as follows: Antinociceptive activity in Swiss Webster mouse assessed as inhibition of acetic acid-induced abdominal constrictions at 25 to 100 mg/kg, ip dosed 40 mins before acetic acid injection. Type of data set: functional, organism-based. Conditions: Abdomen. The gist of the method:
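Male Swiss Webster mice dosed ip (5% DMSO in saline vehicle) 40 min before ip acetic acid 0.8% v/v, 10 mL/kg; writhes (abdominal contraction with hind-limb stretching) counted over 0−30 min; mean writhing score, n = 10 per group; ANOVA with Tukey.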

Data set [5] relates to Mus musculus. The data set is described as follows: Antinociceptive activity in Swiss Webster mouse assessed as inhibition of formalin-induced late phase pain response at 25 to 100 mg/kg, ip dosed 40 mins before formalin injection. It is filed as functional, organism-based. The method, boiled down:
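Mice acclimated 30 min in chamber, dosed ip 40 min before sc injection of 20 μL 2.5% formalin into dorsal hind paw; licking time of injected paw scored 0−10 min (early phase) and 10−30 min (late phase); n = 7−10; ANOVA with Tukey.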

The test system of data set [6] is Mus musculus. The data set is described as follows: Antiinflammatory activity in Swiss Webster mouse assessed as reduction in hyperalgesia at 100 mg/kg, ip dosed 40 mins before CFA injection and measured 2 to 6 hrs post CFA stimulus. Type of data set: functional, organism-based. Also on record: dose 100 mg/kg. The gist of the method: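 Male Swiss Webster mice (22−28 g) given drug ip in 5% DMSO/saline (dexamethasone in 10% ethanol/saline) 40 min before 20 μL CFA (1 mg/mL heat-killed M. tuberculosis in paraffin oil/mannide monooleate) sc into right hind paw plantar region. Mechanical threshold by von Frey filaments, up−down method, at 2, 4 and 6 h; n = 6; two-way ANOVA with Bonferroni.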

In data set [7] the test system is Mus musculus. Put plainly: Antinociceptive activity in Swiss Webster mouse assessed as increase in latency time at 100 mg/kg, ip measured after 0.5 hrs by hot plate test. Type of data set: functional, organism-based. Also on record: dose 100 mg/kg. The method, boiled down:
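Hot plate held at 55 ± 1 °C; male Swiss Webster mice; reaction time to hind paw licking or jumping recorded before and after ip dosing (vehicle 5% DMSO in saline); data as difference from baseline; 10 s cutoff; n = 6; two-way ANOVA with Bonferroni.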
A general note: In hot-plate and tail-flick tests a longer latency is read as antinociception.

Data set [8] has as its system Mus musculus. Put plainly: Reduction in IL1-beta level in Swiss Webster mouse 2 mg/kg, ip dosed 40 mins before CFA injection and measured 3 hrs post CFA stimulus by ELISA method. As to conditions: at 2 mg/kg. Also on record: dose 2 mg/kg. Type of data set: functional, organism-based. The gist of the method: (§2)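 Mice dosed ip (dexamethasone in 10% ethanol in saline) 40 min before intraplantar CFA; paw skin removed under terminal halothane anesthesia, homogenized 100 mg/mL in PBS with 0.4 M NaCl, 0.05% Tween 20 and protease inhibitors, centrifuged 3000g 10 min, supernatant frozen −70 °C; cytokine by ELISA as pg/mL. n = 6; two-way ANOVA with Bonferroni.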
Background: An ELISA detects its analyte on a solid surface through an enzyme-linked reagent.

Data set [9] has as its system Mus musculus. Put plainly: Reduction in TNFalpha level in Swiss Webster mouse 2 mg/kg, ip dosed 40 mins before CFA injection and measured 3 hrs post CFA stimulus by ELISA method. Type of data set: functional, organism-based. Conditions: at 2 mg/kg. Also on record: dose 2 mg/kg. The gist of the method:
as §2

The subject of data set [10] is Mus musculus. The data set is described as follows: Antiinflammatory activity in Swiss Webster mouse assessed as reduction in hyperalgesia at 2 mg/kg, ip dosed 40 mins before CFA injection and measured 2 to 6 hrs post CFA stimulus. Type of data set: functional, organism-based. Also on record: dose 2 mg/kg. The method, boiled down:
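Male Swiss Webster mice (22−28 g) given drug ip (dexamethasone in 10% ethanol in saline) 40 min before 20 μL CFA (1 mg/mL heat-killed M. tuberculosis in paraffin oil/mannide monooleate) sc into right hind paw plantar region. Mechanical threshold by von Frey filaments, up−down method, at 2, 4, 6 h. Mean ± SEM, n = 6; two-way ANOVA with Bonferroni.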

The subject of data set [11] is Mus musculus. Put plainly: Antiinflammatory activity in Swiss Webster mouse assessed as reduction in paw edema at 2 mg/kg, ip dosed 40 mins before CFA injection and measured 2 to 6 hrs post CFA stimulus. Type of data set: functional, organism-based. Also on record: dose 2 mg/kg. The method, boiled down:
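Male Swiss Webster mice given drug ip (dexamethasone in 10% ethanol in saline) 40 min before intraplantar CFA (20 μL). Paw volume by plethysmometer before and after CFA, at 2, 4, 6 h; expressed as percent increase in paw volume. Mean ± SEM, n = 6; two-way ANOVA with Bonferroni.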

The subject of data set [12] is Mus musculus. The data set is described as follows: Antinociceptive activity in Swiss Webster mouse assessed as inhibition of formalin-induced late phase pain response at 10 mg/kg, ip dosed 40 mins before formalin injection. Type of data set: functional, organism-based. Also on record: dose 10 mg/kg. The method, boiled down: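 Mice acclimated 30 min, dosed ip 40 min before 20 μL 2.5% formalin sc into dorsal hind paw. Licking time of injected paw scored 10–30 min (late phase), mirror-aided observation. Mean ± SEM, n = 7−10; ANOVA with Tukey.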

Data set [13] relates to Mus musculus. Put plainly: Antinociceptive activity in Swiss Webster mouse assessed as inhibition of acetic acid-induced abdominal constrictions at 10 mg/kg, ip dosed 40 mins before acetic acid injection. Type of data set: functional, organism-based. Also on record: dose 10 mg/kg. As to conditions: Abdomen. The method, boiled down: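 Male Swiss Webster mice dosed ip 40 min before ip acetic acid 0.8% v/v (10 mL/kg). Writhes (abdominal contraction with hind limb stretching) counted 0–30 min after injection in a glass cylinder. Mean writhing scores ± SEM, n = 10 per group; ANOVA with Tukey.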

Data set [14] concerns Mus musculus. The data set is described as follows: Antinociceptive activity in Swiss Webster mouse assessed as increase in reaction time at 100 mg/kg, ip measured after 3 hrs by tail flick test. Type of data set: functional, organism-based. Also on record: dose 100 mg/kg. The method, boiled down: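 Mice habituated to restraint cylinder 20 min/day for 5 days; distal 2 cm of tail immersed in 48 ± 0.5 °C water; tail withdrawal latency measured before and after ip dosing (5% DMSO/saline vehicle); 10 s cutoff; n = 6; two-way ANOVA with Bonferroni.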

The test system of data set [15] is Mus musculus. The data set is described as follows: Antiinflammatory activity in Swiss Webster mouse assessed as reduction in paw edema at 100 mg/kg, ip dosed 40 mins before CFA injection and measured 2 hrs post CFA stimulus. It is filed as functional, organism-based. Also on record: dose 100 mg/kg. The method, boiled down: as §1

Active and inactive are the calls of the source.

For `C[C@@]12C[C@H]3OC(=O)[C@@H]1CO[C@@]14O[C@]5([C@H]2C1=O)[C@@](O)(CC[C@H]1[C@H]4C[C@@H](O)[C@@]2(O)CC=CC(=O)[C@]12C)C(=O)O[C@@]35C` [PHYSALIN D], the Activity result in the data set with Mus musculus [1] and in the data set with Mus musculus [3] was “Non-toxic” throughout. Further, the inhibition entry in the data set with Mus musculus [2] and in the data set with Mus musculus [6] was “inactive” in each case. In addition, the inhibition result in the data set with Mus musculus [4] was “Dose-dependent effect”. For the same compound, the inhibition result with Mus musculus [5] was “Active”. Further, the outcome in the data set on Mus musculus [7] was Active.

`C[C@@H]1C[C@H]2[C@@H]3CCC4=CC(=O)C=C[C@]4(C)[C@@]3(F)[C@@H](O)C[C@]2(C)[C@@]1(O)C(=O)CO`: the inhibition entry with Mus musculus [8], in the data set on Mus musculus [9], in the data set on Mus musculus [10] and in the data set with Mus musculus [11] was “Active” in each case.

Take `COc1ccc2c(c1)c(CC(=O)O)c(C)n2C(=O)c1ccc(Cl)cc1`: the inhibition entry in the data set on Mus musculus [12] and with Mus musculus [13] was “Active” each time.

`C[C@]12C(=O)C=CCC1=CC[C@@H]1[C@@H]2CC[C@]2(O)C(=O)O[C@@]3(C)[C@H]4C[C@]5(C)[C@@H](CO[C@@]16O[C@@]32[C@H]5C6=O)C(=O)O4` [PHYSALIN B]: the Activity result with Mus musculus [1] and with Mus musculus [3] was “Non-toxic” throughout. Further, in the data set on Mus musculus [4], the inhibition result is “Dose-dependent effect”. The outcome with Mus musculus [14] was Active. Besides, the inhibition result in the data set with Mus musculus [5] and with Mus musculus [15] was “Active” in each case. Further, the inhibition entry in the data set on Mus musculus [6] is “inactive”.

For the origin of these results see ChEMBL document CHEMBL3351240, “Antinociceptive properties of physalins from Physalis angulata” (J Nat Prod, 2014).
